The source made the active and inactive calls. The rule behind the calls is not given here.
Experiments:
Candida tropicalis = assay: Antifungal activity against Candida tropicalis assessed as fungal growth inhibition after 24 hrs by CLSI protocol based broth microdilution assay; type: functional
Staphylococcus aureus [1] = assay: Antibiofilm activity against methicillin-resistant Staphylococcus aureus clinical isolate 6 assessed as disruption of preformed biofilm up to 2 mg/L after 24 hrs by MTT assay; type: functional, organism-based; settings: dose mg/L <=2, time 24.0 hrs
Procedure, shortened: (§1)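 Biofilms of clinical MRSA isolates that form biofilm in culture were preformed for 24 h and then exposed to compound to measure disruption. Significance of control vs treated is given at p < 0.05, 0.01 and 0.001.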

Staphylococcus aureus [2] = assay: Antibiofilm activity against methicillin-resistant Staphylococcus aureus ATCC 43300 assessed as inhibition of biofilm at 0.5 to 2 mg/L after 24 hrs by MTT assay; type: functional, organism-based; settings: dose mg/L 0.5-2, time 24.0 hrs
Procedure, shortened: (§2)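 Biofilm growth of MRSA ATCC 43300 measured in the presence of compound in cultivation plates, with a DMSO control. Significance of control vs treated is given at p < 0.05, 0.01 and 0.001.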

Staphylococcus aureus [3] = assay: Antibacterial activity against methicillin-resistant Staphylococcus aureus clinical isolate 1 assessed as bacterial growth inhibition after 24 hrs by CLSI protocol based broth microdilution assay; type: functional
Procedure, shortened: (§3)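 Broth dilution MIC against 19 multidrug-resistant clinical S. aureus isolates, each taken from a different specimen type.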

Staphylococcus aureus [4] = assay: Antibiofilm activity against methicillin-resistant Staphylococcus aureus clinical isolate 4 assessed as disruption of preformed biofilm up to 2 mg/L after 24 hrs by MTT assay; type: functional, organism-based; settings: dose mg/L <=2, time 24.0 hrs; procedure, shortened: as §1
Staphylococcus aureus [5] = assay: Antibiofilm activity against methicillin-resistant Staphylococcus aureus ATCC 43300 assessed as reduction in biofilm biomass up to 1 mg/L after 24 hrs by scanning electronic microscopic imaging analysis; type: functional, organism-based; settings: dose mg/L <=1, time 24.0 hrs
Procedure, shortened: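 Scanning electron microscopy of 24 h MRSA ATCC 43300 biofilm, untreated or grown with stepwise increasing compound concentrations.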

Candida albicans = assay: Antifungal activity against Candida albicans assessed as fungal growth inhibition after 24 hrs by CLSI protocol based broth microdilution assay; type: functional
Staphylococcus aureus [6] = assay: Antibacterial activity against methicillin-resistant Staphylococcus aureus clinical isolate 11 assessed as bacterial growth inhibition after 24 hrs by CLSI protocol based broth microdilution assay; type: functional; procedure, shortened: as §3
Staphylococcus aureus [7] = assay: Antibiofilm activity against methicillin-resistant Staphylococcus aureus clinical isolate 11 assessed as disruption of preformed biofilm up to 2 mg/L after 24 hrs by MTT assay; type: functional, organism-based; settings: dose mg/L <=2, time 24.0 hrs; procedure, shortened: as §1
Staphylococcus aureus [8] = assay: Antibiofilm activity against methicillin-resistant Staphylococcus aureus ATCC 43300 assessed as reduction in biofilm biomass at 0.5 to 4 mg/L after 24 hrs by MTT assay; type: functional, organism-based; settings: dose mg/L 0.5-4, time 24.0 hrs; procedure, shortened: as §2
Staphylococcus aureus [9] = assay: Antibiofilm activity against methicillin-resistant Staphylococcus aureus clinical isolate 5 assessed as disruption of preformed biofilm up to 2 mg/L after 24 hrs by MTT assay; type: functional, organism-based; settings: dose mg/L <=2, time 24.0 hrs; procedure, shortened: as §1
Staphylococcus aureus [10] = assay: Antibacterial activity against methicillin-resistant Staphylococcus aureus clinical isolate 4 assessed as bacterial growth inhibition after 24 hrs by CLSI protocol based broth microdilution assay; type: functional; procedure, shortened: as §3
Staphylococcus aureus [11] = assay: Antibacterial activity against methicillin-resistant Staphylococcus aureus clinical isolate 16 assessed as bacterial growth inhibition after 24 hrs by CLSI protocol based broth microdilution assay; type: functional; procedure, shortened: as §3
Staphylococcus aureus [12] = assay: Antibiofilm activity against methicillin-resistant Staphylococcus aureus clinical isolate 3 assessed as disruption of preformed biofilm up to 2 mg/L after 24 hrs by MTT assay; type: functional, organism-based; settings: dose mg/L <=2, time 24.0 hrs; procedure, shortened: as §1
Staphylococcus aureus [13] = assay: Antibacterial activity against methicillin-resistant Staphylococcus aureus clinical isolate 3 assessed as bacterial growth inhibition after 24 hrs by CLSI protocol based broth microdilution assay; type: functional; procedure, shortened: as §3
Staphylococcus aureus [14] = assay: Antibiofilm activity against methicillin-resistant Staphylococcus aureus clinical isolate 18 assessed as disruption of preformed biofilm up to 2 mg/L after 24 hrs by MTT assay; type: functional, organism-based; settings: dose mg/L <=2, time 24.0 hrs; procedure, shortened: as §1
Staphylococcus aureus [15] = assay: Antibacterial activity against methicillin-resistant Staphylococcus aureus clinical isolate 9 assessed as bacterial growth inhibition after 24 hrs by CLSI protocol based broth microdilution assay; type: functional; procedure, shortened: as §3
Staphylococcus aureus [16] = assay: Inhibition of Staphylococcus aureus ATCC 6538 fabI expressed in Escherichia coli BL21 (DE3) assessed as oxidation of NADPH to NADP+ using trans-2-octenoyl CoA as substrate incubated for 2 hrs in presence of NADPH by spectrophotometric analysis
Staphylococcus aureus [17] = assay: Antibacterial activity against methicillin-resistant Staphylococcus aureus clinical isolate 15 assessed as bacterial growth inhibition after 24 hrs by CLSI protocol based broth microdilution assay; type: functional; procedure, shortened: as §3
Staphylococcus aureus [18] = assay: Antibacterial activity against methicillin-resistant Staphylococcus aureus clinical isolate 10 assessed as bacterial growth inhibition after 24 hrs by CLSI protocol based broth microdilution assay; type: functional; procedure, shortened: as §3
Pseudomonas aeruginosa = assay: Antibacterial activity against Pseudomonas aeruginosa assessed as bacterial growth inhibition after 24 hrs by CLSI protocol based broth microdilution assay; type: functional
Staphylococcus aureus [19] = assay: Antibiofilm activity against methicillin-resistant Staphylococcus aureus clinical isolate 17 assessed as disruption of preformed biofilm up to 2 mg/L after 24 hrs by MTT assay; type: functional, organism-based; settings: dose mg/L <=2, time 24.0 hrs; procedure, shortened: as §1
Staphylococcus aureus [20] = assay: Antibacterial activity against methicillin-resistant Staphylococcus aureus clinical isolate 13 assessed as bacterial growth inhibition after 24 hrs by CLSI protocol based broth microdilution assay; type: functional; procedure, shortened: as §3
GES1 = assay: Cytotoxicity against human GES1 cells assessed as reduction in cell viability at 80 mg/L after 24 hrs by MTT assay relative to control; type: cell-based; settings: ges1, 24 h, at 80 µg/mL
Staphylococcus aureus [21] = assay: Antibacterial activity against methicillin-resistant Staphylococcus aureus clinical isolate 18 assessed as bacterial growth inhibition after 24 hrs by CLSI protocol based broth microdilution assay; type: functional; procedure, shortened: as §3
Staphylococcus aureus [22] = assay: Antibacterial activity against methicillin-resistant Staphylococcus aureus clinical isolate 2 assessed as bacterial growth inhibition after 24 hrs by CLSI protocol based broth microdilution assay; type: functional; procedure, shortened: as §3
Staphylococcus aureus [23] = assay: Antibacterial activity against methicillin-resistant Staphylococcus aureus clinical isolate 5 assessed as bacterial growth inhibition after 24 hrs by CLSI protocol based broth microdilution assay; type: functional; procedure, shortened: as §3
Staphylococcus aureus [24] = assay: Antibacterial activity against methicillin-resistant Staphylococcus aureus clinical isolate 17 assessed as bacterial growth inhibition after 24 hrs by CLSI protocol based broth microdilution assay; type: functional; procedure, shortened: as §3
Staphylococcus aureus [25] = assay: Antibacterial activity against methicillin-resistant Staphylococcus aureus clinical isolate 8 assessed as bacterial growth inhibition after 24 hrs by CLSI protocol based broth microdilution assay; type: functional; procedure, shortened: as §3
Staphylococcus aureus [26] = assay: Antibacterial activity against methicillin-resistant Staphylococcus aureus clinical isolate 19 assessed as bacterial growth inhibition after 24 hrs by CLSI protocol based broth microdilution assay; type: functional; procedure, shortened: as §3
Staphylococcus aureus [27] = assay: Antibacterial activity against methicillin-resistant Staphylococcus aureus clinical isolate 12 assessed as bacterial growth inhibition after 24 hrs by CLSI protocol based broth microdilution assay; type: functional; procedure, shortened: as §3
Staphylococcus aureus [28] = assay: Antibacterial activity against methicillin-resistant Staphylococcus aureus clinical isolate 7 assessed as bacterial growth inhibition after 24 hrs by CLSI protocol based broth microdilution assay; type: functional; procedure, shortened: as §3
Staphylococcus aureus [29] = assay: Binding affinity to Staphylococcus aureus ATCC 6538 fabI expressed in Escherichia coli BL21 (DE3) assessed as tetramer transition of partial dimer resulting in peak shift at 1:10:10 ratio incubated for overnight in presence of NADP+ by analytical size exclusion chromatography; settings: time 12.0 hrs
Staphylococcus aureus [30] = assay: Antibacterial activity against Staphylococcus aureus assessed as bacterial growth inhibition after 24 hrs by CLSI protocol based broth microdilution assay; type: functional
L02 = assay: Cytotoxicity against human L02 cells assessed as reduction in cell viability at 80 mg/L after 24 hrs by MTT assay relative to control; type: cell-based; settings: l02, 24 h, at 80 µg/mL
Staphylococcus aureus [31] = assay: Antibiofilm activity against methicillin-resistant Staphylococcus aureus clinical isolate 12 assessed as disruption of preformed biofilm up to 2 mg/L after 24 hrs by MTT assay; type: functional, organism-based; settings: dose mg/L <=2, time 24.0 hrs; procedure, shortened: as §1
Escherichia coli = assay: Antibacterial activity against Escherichia coli assessed as bacterial growth inhibition after 24 hrs by CLSI protocol based broth microdilution assay; type: functional
Bacillus cereus = assay: Antibacterial activity against Bacillus cereus assessed as bacterial growth inhibition after 24 hrs by CLSI protocol based broth microdilution assay; type: functional
Staphylococcus aureus [32] = assay: Antibacterial activity against methicillin-resistant Staphylococcus aureus clinical isolate 6 assessed as bacterial growth inhibition after 24 hrs by CLSI protocol based broth microdilution assay; type: functional; procedure, shortened: as §3
Staphylococcus aureus [33] = assay: Antibiofilm activity against methicillin-resistant Staphylococcus aureus clinical isolate 2 assessed as disruption of preformed biofilm up to 2 mg/L after 24 hrs by MTT assay; type: functional, organism-based; settings: dose mg/L <=2, time 24.0 hrs; procedure, shortened: as §1
Enterococcus faecium = assay: Antibacterial activity against Enterococcus faecium assessed as bacterial growth inhibition after 24 hrs by CLSI protocol based broth microdilution assay; type: functional
Staphylococcus aureus [34] = assay: Antibiofilm activity against methicillin-resistant Staphylococcus aureus clinical isolate 16 assessed as disruption of preformed biofilm up to 2 mg/L after 24 hrs by MTT assay; type: functional, organism-based; settings: dose mg/L <=2, time 24.0 hrs; procedure, shortened: as §1
Staphylococcus aureus [35] = assay: Antibacterial activity against methicillin-resistant Staphylococcus aureus clinical isolate 14 assessed as bacterial growth inhibition after 24 hrs by CLSI protocol based broth microdilution assay; type: functional; procedure, shortened: as §3

Oc1c(Br)cc(Cl)cc1CNc1cc(C(F)(F)F)ccc1Cl
MIC (Candida tropicalis): ≥ 64 µg/mL
Activity (Staphylococcus aureus [1]): Active
inhibition (Staphylococcus aureus [2]): Active
MIC (Staphylococcus aureus [3]): ≤ 1 µg/mL
Activity (Staphylococcus aureus [4]): Active
inhibition (Staphylococcus aureus [5]): Active
MIC (Candida albicans): ≥ 64 µg/mL
MIC (Staphylococcus aureus [6]): ≤ 1 µg/mL
Activity (Staphylococcus aureus [7]): Active
Activity (Staphylococcus aureus [8]): Active
Activity (Staphylococcus aureus [9]): Active
MIC (Staphylococcus aureus [10]): ≤ 1 µg/mL
MIC (Staphylococcus aureus [11]): ≤ 1 µg/mL
Activity (Staphylococcus aureus [12]): Active
MIC (Staphylococcus aureus [13]): ≤ 1 µg/mL
Activity (Staphylococcus aureus [14]): Active
MIC (Staphylococcus aureus [15]): ≤ 1 µg/mL
inhibition (Staphylococcus aureus [16]): Active
MIC (Staphylococcus aureus [17]): ≤ 1 µg/mL
MIC (Staphylococcus aureus [18]): ≤ 1 µg/mL
MIC (Pseudomonas aeruginosa): ≥ 64 µg/mL
Activity (Staphylococcus aureus [19]): Active
MIC (Staphylococcus aureus [20]): ≤ 1 µg/mL
Activity (GES1): 50%
MIC (Staphylococcus aureus [21]): ≤ 1 µg/mL
MIC (Staphylococcus aureus [22]): ≤ 1 µg/mL
MIC (Staphylococcus aureus [23]): ≤ 1 µg/mL
MIC (Staphylococcus aureus [24]): ≤ 1 µg/mL
MIC (Staphylococcus aureus [25]): ≤ 1 µg/mL
MIC (Staphylococcus aureus [26]): ≤ 1 µg/mL
MIC (Staphylococcus aureus [27]): ≤ 1 µg/mL
MIC (Staphylococcus aureus [28]): ≤ 1 µg/mL
Activity (Staphylococcus aureus [29]): Active
MIC (Staphylococcus aureus [30]): ≤ 2 µg/mL
Activity (L02): 50%
Activity (Staphylococcus aureus [31]): Active
MIC (Escherichia coli): ≥ 64 µg/mL
MIC (Bacillus cereus): ≤ 2 µg/mL
MIC (Staphylococcus aureus [32]): ≤ 1 µg/mL
Activity (Staphylococcus aureus [33]): Active
MIC (Enterococcus faecium): ≤ 2 µg/mL
Activity (Staphylococcus aureus [34]): Active
MIC (Staphylococcus aureus [35]): ≤ 1 µg/mL

Reference: ChEMBL document CHEMBL4665639, “N-Benzylanilines as Fatty Acid Synthesis Inhibitors against Biofilm-related Methicillin-resistant Staphylococcus aureus” (ACS Med Chem Lett, 2019)
